Published values collected from several papers.
Compare with care: the assays were run in different laboratories.
Target: Tyrosine-protein kinase ABL2 (ABL2, Homo sapiens, UniProt P42684)

For `CO[C@@H](C)c1c(Nc2ccc([C@H](N(C)C(=O)C3CCS(=O)(=O)CC3)C(F)(F)F)cc2)cnc2cc(Cl)nn12`, the remaining binding was 85% (cell-free assay; competition with immobilised ligand; 1 µM).
For `Cc1c(-c2ccccc2)oc2c(C(=O)OCCN3CCCCC3)cccc2c1=O`, the remaining binding was 94% (cell-free assay; competition with immobilised ligand; 10 µM).
`O=C(NCCCN1CCOCC1)c1ccc(Nc2ncc(Cl)c(-c3ccc(Cl)s3)n2)cc1` has a remaining binding of 67% (binding; competition with immobilised ligand; 1 µM).
For `COc1cnc(Nc2cccc(S(N)(=O)=O)c2)nc1N1CCN(c2ccccc2)CC1`, the remaining binding was 98% (binding; competition with immobilised ligand; 1 µM).
With `COC(=O)Nc1nc2cc(C(=O)c3ccccc3)ccc2[nH]1` the remaining binding was 100% (cell-free assay; competition with immobilised ligand; 0.1 µM).
`COc1ccnn2ncc(-c3ccnc(N(C)C)n3)c12` has a remaining binding of 86% (binding; 1 µM).
`CS(=O)(=O)CCNCc1ccc(-c2ccc3ncnc(Nc4ccc(OCc5cccc(F)c5)c(Cl)c4)c3c2)o1` gave a remaining binding of 99% (cell-free assay; competition with immobilised ligand; 0.1 µM).
For `O=C(c1ccc(Nc2nccc(-c3cc4ccccc4s3)n2)cc1)N1CCC(N2CCCC2)CC1`, the remaining binding was 77% (binding; competition with immobilised ligand; 1 µM).
`C[C@H]1CCN(c2nccc(-c3cnn4ncccc34)n2)C1` gave a remaining binding of 78% (binding; 1 µM).
With `CCN(CC)CCNC(=O)c1c(C)[nH]c(/C=C2\C(=O)Nc3ccc(F)cc32)c1C` the remaining binding was 51% (cell-free assay; competition with immobilised ligand; 10 µM).
With `N[C@@H]1CCN(c2nccc(-c3cnn4ncccc34)n2)C1` the remaining binding was 96% (binding; 1 µM).
`O=C(NCC1CCOCC1)c1n[nH]cc1NC(=O)c1c(F)cccc1F` has a remaining binding of 100% (binding; competition with immobilised ligand; 1 µM).
`c1cncc(-c2cccc(Nc3nccc(NC4CCCCC4)n3)c2)c1` gave a remaining binding of 56% (binding; competition with immobilised ligand; 10 µM).
`CNC(=O)c1cc(Oc2ccc(NC(=O)Nc3ccc(Cl)c(C(F)(F)F)c3)cc2)ccn1` has a remaining binding of 97% (cell-free assay; competition with immobilised ligand; 0.1 µM).
With `CN(c1nccc(-c2cnn3ncccc23)n1)C1CC1` the remaining binding was 99% (binding; 1 µM).
For `COc1cc2ncnc(Nc3ccc(F)c(Cl)c3)c2cc1OCCCN1CCOCC1`, the remaining binding was 100% (cell-free assay; competition with immobilised ligand; 0.1 µM).
The remaining binding of `CSc1cccnc1N1CCN(Cc2nc3ccccc3[nH]2)CC1` is reported as 98% (cell-free assay; competition with immobilised ligand; 1 µM).
The remaining binding of `CN(C)c1nccc(-c2cnn3ncccc23)n1` is reported as 99% (binding; 1 µM).
With `CC(C)(O)c1cncc(-c2nc3ccc(F)cc3n2C2CC2)c1` the remaining binding was 100% (cell-free assay; competition with immobilised ligand; 1 µM).
The remaining binding of `CN(CCCC(F)(F)F)c1nccc(-c2cnn3ncccc23)n1` is reported as 93% (binding; 1 µM).
For `Cc1nc(Cc2cccc(C(F)(F)F)c2)sc1-c1ccc(C(N)=O)nc1`, the remaining binding was 100% (cell-free assay; competition with immobilised ligand; 1 µM).
The remaining binding of `CNC(=O)[C@@H]1CC[C@@H](n2c(-c3ccc4cnccc4c3)nc3ccc(C(=O)NCc4cccc(C(N)=O)c4)cc32)C1` is reported as 98% (binding; competition with immobilised ligand; 1 µM).
For `N#CC1(c2ccccn2)CCN(Cc2cc(C(=O)N3CCCC3)c(=O)n3ccccc23)CC1`, the remaining binding was 100% (cell-free assay; competition with immobilised ligand; 1 µM).
`C=CC(=O)N1CCC(C(=O)NCC(=O)N2CCN(c3nc(-c4cnc(N)nc4C(F)F)nc(N4CCOCC4)n3)CC2)CC1` gave a remaining binding of 91% (binding; competition with immobilised ligand; 1 µM).
With `Cn1nc(C(F)(F)F)cc1-c1cnc(N2CCc3cc(S(=O)(=O)Nc4c(F)cc(Cl)cc4F)cc(N4CCCC4=O)c32)nc1` the remaining binding was 100% (cell-free assay; competition with immobilised ligand; 1 µM).
`C[C@@H](c1ccc(-n2cnc3c(N)ncnc32)cc1)N1CCc2nn(C)c(Cc3ccccc3)c2C1=O` has a remaining binding of 76% (binding; competition with immobilised ligand; 0.1 µM).
`CN1CC[C@H](c2c(O)cc(O)c3c(=O)cc(-c4ccccc4Cl)oc23)[C@H](O)C1` gave a remaining binding of 80% (cell-free assay; competition with immobilised ligand; 10 µM).
`C[C@@H](c1cccc(C#N)c1)n1cc(Cl)cc(C(N)=O)c1=N` gave a remaining binding of 84% (cell-free assay; competition with immobilised ligand; 1 µM).
The remaining binding of `CCN(CC)Cc1cc(Nc2ccnc3cc(Cl)ccc23)ccc1O` is reported as 100% (cell-free assay; competition with immobilised ligand; 10 µM).
With `COc1cccc(CNC(=O)c2nc3scc(COCc4ccc(C(=O)O)cc4)c3c(=O)[nH]2)c1` the remaining binding was 82.2% (cell-free assay; competition with immobilised ligand; 1 µM).
